{"data": "Assay results gathered from unrelated publications", "note": "Compare with care: the assays were run in different laboratories."}
{"Structure (SMILES)": "C#Cc1cccc(Nc2ncnc3cc(OCCOC)c(OCCOC)cc23)c1", "system": "male Sprague-Dawley rat, plasma", "conditions": "oral, 12 mg/kg, single dose", "AUC(0-inf) [ng·h/mL]": 9260}
{"Structure (SMILES)": "COCCOC(=O)C1=C(C)NC(C)=C(C(=O)OC(C)C)C1c1cccc([N+](=O)[O-])c1 (stereo not drawn)", "system": "male Sprague-Dawley rat, plasma", "conditions": "intravenous, 3 mg/kg", "AUC(0-inf) [ng·h/mL]": 573}
{"Structure (SMILES)": "COc1nc(-c2cc(C)c(N[C@@H](C)c3cc(F)cc(F)c3)nn2)ccc1-n1cnc(C)c1", "system": "male Sprague-Dawley rat, plasma", "conditions": "intravenous, 1 mg/kg, single dose", "AUC(0-inf) [ng·h/mL]": 6710}
{"Structure (SMILES)": "Oc1cc(O)cc(-c2cc3ccc(O)cc3o2)c1", "system": "male rat, plasma", "conditions": "intravenous, 5 mg/kg", "AUC(0-inf) [ng·h/mL]": 932}
{"Structure (SMILES)": "COc1ccc(C(C)=O)c(O)c1", "system": "male Sprague-Dawley rat, plasma", "conditions": "oral, 100 mg/kg", "AUC(0-inf) [ng·h/mL]": 38600}
{"Structure (SMILES)": "CCc1nc(C(N)=O)c(Nc2ccc(N3CCC(N4CCN(C)CC4)CC3)c(OC)c2)nc1NC1CCOCC1", "system": "male Sprague-Dawley rat, plasma", "conditions": "oral, 10 mg/kg", "AUC(0-inf) [ng·h/mL]": 11500}
{"Structure (SMILES)": "O=C(Nc1cc(F)c(F)c(F)c1)c1ccc(F)c(S(=O)(=O)NCc2cccc(B(O)O)c2)c1", "system": "male Sprague-Dawley rat, plasma", "conditions": "intravenous, 2 mg/kg", "AUC(0-inf) [ng·h/mL]": 246}
{"Structure (SMILES)": "CCOC(=O)[C@@]12C[C@@H]1[C@@H](n1ccc3c(NC)nc(C#Cc4ccc(Cl)s4)nc31)[C@H](O)[C@@H]2O", "system": "male Sprague-Dawley rat, plasma", "conditions": "oral, 3 mg/kg", "AUC(0-inf) [ng·h/mL]": 172}
{"Structure (SMILES)": "CCc1cc(OC)c2nccc(N3CCc4c(cc(Cn5ccnc5)cc4-c4cn(C)nc4C(F)(F)F)C3=O)c2c1", "system": "male Sprague-Dawley rat, plasma", "conditions": "oral, 50 mg/kg", "AUC(0-inf) [ng·h/mL]": 10300}
{"Structure (SMILES)": "COc1cc2c3c(n(CCCN4CCOCC4)c(=O)c2cc1OC)-c1cc2c(cc1C3=O)OCO2", "system": "male Fischer 344 rat, plasma", "conditions": "intravenous, 12 mg/m², single dose", "AUC(0-inf) [ng·h/mL]": 232}
{"Structure (SMILES)": "O=C(Nc1ccc(-c2nc(-c3ccc(Cl)cc3)no2)cc1)C1CC(=O)N(Cc2ccco2)C1 (stereo not drawn)", "system": "male Wistar rat, brain", "conditions": "intraperitoneal, 10 mg/kg", "AUC(0-inf) [ng·h/mL]": 12500}
{"Structure (SMILES)": "COc1ccc2c(Cc3ccccc3F)c3n(c(=O)c2c1OC)CCc1cc2c(cc1-3)OCO2", "system": "rat, plasma", "conditions": "oral, 5 mg/kg", "AUC(0-inf) [ng·h/mL]": 7960}
{"Structure (SMILES)": "CCc1cc(C(=O)NC)c2nccc(N3CCc4c(cc(Cn5ccnc5)cc4-c4cn(C)nc4C(F)(F)F)C3=O)c2c1", "system": "male Sprague-Dawley rat, plasma", "conditions": "oral, 50 mg/kg, single dose", "AUC(0-inf) [ng·h/mL]": 11100}
{"Structure (SMILES)": "Oc1c(Br)cc(Cl)c2cccnc12", "system": "Sprague-Dawley rat, plasma", "conditions": "intravenous, 2 mg/kg", "AUC(0-inf) [ng·h/mL]": 1200}
{"Structure (SMILES)": "Cc1c(-c2ccccc2)cccc1N1C(=O)c2cc(CN[C@H](C(=O)O)C(C)O)c(OCc3cccc(C#N)c3)cc2C1=O (stereo partly drawn)", "system": "Sprague-Dawley rat, plasma", "conditions": "oral, 50 mg/kg", "AUC(0-inf) [ng·h/mL]": 100}
